Published values of several laboratories.
Target: Protein-tyrosine kinase 2-beta (PTK2B, Homo sapiens, UniProt Q14289)

| Compound | read-out | method | tested at | remaining binding |
| --- | --- | --- | --- | --- |
| Cc1c[nH]c2nccc(Oc3c(F)cc(Nc4cc(Cl)nc(N)n4)cc3F)c12 | cell-free assay | competition with immobilised ligand | 0.1 µM | 90% |
| Nc1ncc2c(n1)-c1c([nH]c3ccc(C#CC4CC4)cc13)CCCC2 | binding | competition with immobilised ligand | 1 µM | 98% |
| COc1cnc(Nc2cccc(S(N)(=O)=O)c2)nc1N1CCN(c2ccccc2)C(=O)C1 | binding | competition with immobilised ligand | 1 µM | 100% |
| CN(CCCC(F)(F)F)c1nccc(-c2cnn3ncccc23)n1 | binding |  | 1 µM | 100% |
| O=C(c1ccc(Nc2ncc(Cl)c(-c3ccc(Cl)s3)n2)cc1)N1CCC(N2CCCC2)CC1 | binding | competition with immobilised ligand | 1 µM | 49% |
| C[C@@H](c1ccc(-n2cnc3c(N)ncnc32)cc1)N1CCc2nn(C)c(Cc3ccccc3)c2C1=O | binding | competition with immobilised ligand | 0.1 µM | 95% |
| NS(=O)(=O)c1cc(NC(=O)C2(c3ccccc3Cl)CC2)ccc1Oc1cccc(Cl)c1 | cell-free assay | competition with immobilised ligand | 1 µM | 91% |
| COc1ncc2cc3ccccc3nc2c1C#N | cell-free assay | competition with immobilised ligand | 5 µM | 100% |
| O=C(NCCCN1CCOCC1)c1ccc(Nc2nccc(-c3cc4ccccc4s3)n2)cc1 | binding | competition with immobilised ligand | 1 µM | 64% |
| c1cnn2ncc(-c3ccnc(N4CCC45COC5)n3)c2c1 | binding |  | 1 µM | 80% |
| O=C(Nc1c[nH]nc1C(=O)NC1CCNCC1)c1cc(F)cc(F)c1 | binding | competition with immobilised ligand | 1 µM | 91% |
| CNC(=O)[C@@H]1CC[C@@H](n2c(-c3ccc4cnccc4c3)nc3ccc(C(=O)NCc4cccc(C(N)=O)c4)cc32)C1 | binding | competition with immobilised ligand | 1 µM | 99% |
| CO[C@H]1CC[C@H](CNc2ccc(S(=O)(=O)NC(=O)c3ccc(N4CCN(CC5=C(c6ccc(Cl)cc6)CC(C)(C)CC5)CC4)cc3Oc3cnc4[nH]ccc4c3)cc2[N+](=O)[O-])CC1 | cell-free assay | competition with immobilised ligand | 1 µM | 87% |
| C[C@H]1CCN(c2nccc(-c3cnn4ncccc34)n2)C1 | binding |  | 1 µM | 100% |
| O=C(O)[C@H]1[C@H](Cn2nnc3ccccc3c2=O)CC[C@@H]1C(=O)c1ccc(OCCC2CCOCC2)cc1 | cell-free assay | competition with immobilised ligand | 1 µM | 75% |
| CN(c1nccc(-c2cnn3ncccc23)n1)C1CC1 | binding |  | 1 µM | 100% |
| CS(=O)(=O)c1cc(C2(NC(=O)c3cncc4c3cnn4-c3ccc(F)cc3)CC2)ccn1 | cell-free assay | competition with immobilised ligand | 1 µM | 100% |
| N[C@@H]1CCN(c2nccc(-c3cnn4ncccc34)n2)C1 | binding |  | 1 µM | 100% |
| O=C(NCCCN1CCOCC1)c1ccc(Nc2ncc(Cl)c(-c3ccc(Cl)s3)n2)cc1 | binding | competition with immobilised ligand | 1 µM | 41% |
| Cc1cnn2ncc(-c3ccnc(N(C)C)n3)c2c1 | binding |  | 1 µM | 100% |
| Nc1cnc(N2CCc3cc(S(=O)(=O)Nc4c(F)cc(Cl)cc4F)cc(N4CCCC4=O)c32)nc1 | cell-free assay | competition with immobilised ligand | 1 µM | 100% |
